Experimental data reported in PubChem BioAssay AID488769 (The Scripps Research Institute Molecular Screening Center, 2010).

Biological target: Nuclear receptor subfamily 5 group A member 2 (Homo sapiens) (UniProt O00482)
Assay: lowering haptoglobin, SAA1, SAA4 transcripts – cell-based, quantitative PCR, fluorescence (AID 488769)
Conditions: Huh7 cytokine-induced target gene mRNA, TaqMan qPCR, 18 h, at 10 µM, hits give high values;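 active means compounds cutting cytokine-driven expression of at least one of three liver inflammation genes by over 25%; inactive means the rest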
Summary of the method: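 replication = triplicate | test system = Huh7 cells with endogenous LRH-1 expression | signal = TaqMan qPCR of haptoglobin, SAA1 and SAA4 mRNA | reagent = IL-1β and IL-6, 3 nM | incubation = 18 h compound exposure, then 3 h cytokine stimulation | dosing = single dose, 10 µM | measure = mean percent inhibition of target gene expression, total-RNA normalized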

Measured: inhibition

Chain of Nuclear receptor subfamily 5 group A member 2 (Homo sapiens) (O00482 whole entry, looked up): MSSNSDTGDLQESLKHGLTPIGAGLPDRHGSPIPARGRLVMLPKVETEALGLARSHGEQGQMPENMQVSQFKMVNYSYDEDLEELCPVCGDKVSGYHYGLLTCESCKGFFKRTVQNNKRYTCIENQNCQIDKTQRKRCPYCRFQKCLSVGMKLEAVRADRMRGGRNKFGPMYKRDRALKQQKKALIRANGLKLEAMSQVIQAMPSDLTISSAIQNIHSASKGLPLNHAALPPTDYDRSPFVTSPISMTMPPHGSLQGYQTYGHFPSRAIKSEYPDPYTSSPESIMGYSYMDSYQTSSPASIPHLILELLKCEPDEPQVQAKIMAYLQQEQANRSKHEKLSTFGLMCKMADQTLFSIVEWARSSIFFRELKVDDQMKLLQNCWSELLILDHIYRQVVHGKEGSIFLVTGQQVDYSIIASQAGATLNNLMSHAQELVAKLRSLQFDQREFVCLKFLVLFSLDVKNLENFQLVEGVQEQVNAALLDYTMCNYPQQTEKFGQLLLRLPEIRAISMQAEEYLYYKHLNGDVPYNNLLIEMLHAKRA

O=c1cc(N2CCN(c3cccc(Cl)c3)CC2)[nH]c(=O)n1C1CCCCC1
active: Haptoglobin 88% | SAA1 91% | SAA4 55%

O=c1cc(N2CCN(c3cccc(C(F)(F)F)c3)CC2)[nH]c(=O)n1C1CCCCC1
active: Haptoglobin 86% | SAA1 93% | SAA4 55%
